Laboratory results reported in ChEMBL document CHEMBL1944596, “7,8-dichloro-1-oxo-β-carbolines as a versatile scaffold for the development of potent and selective kinase inhibitors with unusual binding modes” (J Med Chem, 2012).

Columns and labels:
[1] = target: AP2-associated protein kinase 1 (Homo sapiens) (UniProt Q2M2I8); assay: Binding affinity to AAK1 assessed as change in thermal denaturation at 10 uM by thermal stability shift assay
How it was run: (§1)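 Each compound was screened across a kinase panel by thermal stability shift assay. The read-out was the shift in protein melting temperature (ΔTm, in °C) relative to the unliganded kinase. A ΔTm of 4.0 °C served as the hit cutoff.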

[2] = target: TGF-beta receptor type-2 (Homo sapiens) (UniProt P37173); assay: Binding affinity to TGFBR2 assessed as change in thermal denaturation at 10 uM by thermal stability shift assay; how it was run: as §1
TGF-beta receptor type-2 (Homo sapiens), sequence (P37173 whole entry): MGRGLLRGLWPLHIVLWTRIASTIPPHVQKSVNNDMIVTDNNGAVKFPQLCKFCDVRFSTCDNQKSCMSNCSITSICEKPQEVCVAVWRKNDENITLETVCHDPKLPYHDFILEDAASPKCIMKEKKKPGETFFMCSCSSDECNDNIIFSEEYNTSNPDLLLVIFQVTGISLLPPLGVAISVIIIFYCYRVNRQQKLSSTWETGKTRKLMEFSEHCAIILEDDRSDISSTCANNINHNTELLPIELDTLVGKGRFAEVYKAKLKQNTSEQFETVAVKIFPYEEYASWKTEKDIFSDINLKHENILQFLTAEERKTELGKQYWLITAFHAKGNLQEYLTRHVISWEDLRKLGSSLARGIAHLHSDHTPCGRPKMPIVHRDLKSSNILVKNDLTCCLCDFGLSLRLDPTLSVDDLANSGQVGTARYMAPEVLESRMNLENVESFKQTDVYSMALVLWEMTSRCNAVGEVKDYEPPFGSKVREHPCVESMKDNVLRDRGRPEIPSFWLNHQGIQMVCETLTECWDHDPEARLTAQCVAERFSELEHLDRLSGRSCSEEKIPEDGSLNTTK

[3] = target: Serine/threonine-protein kinase 33 (Homo sapiens) (UniProt Q9BYT3); assay: Binding affinity to STK33 assessed as change in thermal denaturation at 10 uM by thermal stability shift assay; how it was run: as §1
Serine/threonine-protein kinase 33 (Homo sapiens), sequence (Q9BYT3 whole entry, looked up): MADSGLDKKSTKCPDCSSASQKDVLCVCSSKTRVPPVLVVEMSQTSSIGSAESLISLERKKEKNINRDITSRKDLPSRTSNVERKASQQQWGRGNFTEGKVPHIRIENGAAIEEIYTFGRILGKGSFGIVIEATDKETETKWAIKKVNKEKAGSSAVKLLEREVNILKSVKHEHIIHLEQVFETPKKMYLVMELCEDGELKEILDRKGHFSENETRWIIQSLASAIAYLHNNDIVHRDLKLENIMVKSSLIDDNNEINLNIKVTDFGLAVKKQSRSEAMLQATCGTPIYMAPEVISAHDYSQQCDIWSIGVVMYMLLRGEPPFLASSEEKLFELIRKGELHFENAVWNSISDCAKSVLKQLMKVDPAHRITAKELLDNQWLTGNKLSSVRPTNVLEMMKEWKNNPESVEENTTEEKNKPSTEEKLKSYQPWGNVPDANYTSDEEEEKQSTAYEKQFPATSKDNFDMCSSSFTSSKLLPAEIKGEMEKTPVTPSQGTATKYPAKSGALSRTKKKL

[4] = target: T1, Cyclin-G-associated kinase (Homo sapiens) (UniProt O14976); assay: Binding affinity to GAK assessed as change in thermal denaturation at 10 uM by thermal stability shift assay; how it was run: as §1
T1 sequence (whole entry): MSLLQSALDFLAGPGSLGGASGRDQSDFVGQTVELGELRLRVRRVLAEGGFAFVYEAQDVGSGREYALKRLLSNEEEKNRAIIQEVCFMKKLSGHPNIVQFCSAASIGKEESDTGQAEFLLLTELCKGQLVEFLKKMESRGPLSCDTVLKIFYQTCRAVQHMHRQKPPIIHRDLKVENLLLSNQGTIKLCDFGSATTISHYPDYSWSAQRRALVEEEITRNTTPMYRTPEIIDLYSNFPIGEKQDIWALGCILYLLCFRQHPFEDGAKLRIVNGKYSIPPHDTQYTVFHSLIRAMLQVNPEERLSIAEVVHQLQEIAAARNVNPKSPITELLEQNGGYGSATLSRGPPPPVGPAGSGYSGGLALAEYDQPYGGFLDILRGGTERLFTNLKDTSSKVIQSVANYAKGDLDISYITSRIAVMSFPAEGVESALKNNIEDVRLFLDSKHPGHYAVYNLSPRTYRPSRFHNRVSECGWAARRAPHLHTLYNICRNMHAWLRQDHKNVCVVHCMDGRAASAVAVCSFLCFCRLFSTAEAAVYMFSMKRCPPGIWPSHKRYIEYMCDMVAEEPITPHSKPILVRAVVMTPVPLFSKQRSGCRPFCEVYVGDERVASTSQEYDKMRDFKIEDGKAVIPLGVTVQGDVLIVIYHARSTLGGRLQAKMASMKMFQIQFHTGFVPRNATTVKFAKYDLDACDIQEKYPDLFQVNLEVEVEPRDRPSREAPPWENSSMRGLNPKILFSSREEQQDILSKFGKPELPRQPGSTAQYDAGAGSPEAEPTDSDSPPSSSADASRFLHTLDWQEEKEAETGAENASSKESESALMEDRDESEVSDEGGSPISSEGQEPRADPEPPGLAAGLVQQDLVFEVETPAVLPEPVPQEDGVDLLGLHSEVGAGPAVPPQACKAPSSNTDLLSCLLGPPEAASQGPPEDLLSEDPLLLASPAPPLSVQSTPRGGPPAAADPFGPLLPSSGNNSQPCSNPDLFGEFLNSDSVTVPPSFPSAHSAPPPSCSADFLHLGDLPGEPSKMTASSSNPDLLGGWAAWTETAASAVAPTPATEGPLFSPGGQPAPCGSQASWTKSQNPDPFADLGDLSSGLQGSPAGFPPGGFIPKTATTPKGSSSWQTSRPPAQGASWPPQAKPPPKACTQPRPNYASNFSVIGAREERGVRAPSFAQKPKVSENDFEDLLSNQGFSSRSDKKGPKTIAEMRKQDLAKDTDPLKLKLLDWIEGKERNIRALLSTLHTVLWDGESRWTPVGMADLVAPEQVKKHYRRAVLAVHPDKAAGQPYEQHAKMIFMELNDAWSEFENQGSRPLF

[5] = target: T2, Serine/threonine-protein kinase haspin (Homo sapiens) (UniProt Q8TF76); assay: Binding affinity to Haspin assessed as change in thermal denaturation at 10 uM by thermal stability shift assay; how it was run: as §1
T2 sequence (whole entry): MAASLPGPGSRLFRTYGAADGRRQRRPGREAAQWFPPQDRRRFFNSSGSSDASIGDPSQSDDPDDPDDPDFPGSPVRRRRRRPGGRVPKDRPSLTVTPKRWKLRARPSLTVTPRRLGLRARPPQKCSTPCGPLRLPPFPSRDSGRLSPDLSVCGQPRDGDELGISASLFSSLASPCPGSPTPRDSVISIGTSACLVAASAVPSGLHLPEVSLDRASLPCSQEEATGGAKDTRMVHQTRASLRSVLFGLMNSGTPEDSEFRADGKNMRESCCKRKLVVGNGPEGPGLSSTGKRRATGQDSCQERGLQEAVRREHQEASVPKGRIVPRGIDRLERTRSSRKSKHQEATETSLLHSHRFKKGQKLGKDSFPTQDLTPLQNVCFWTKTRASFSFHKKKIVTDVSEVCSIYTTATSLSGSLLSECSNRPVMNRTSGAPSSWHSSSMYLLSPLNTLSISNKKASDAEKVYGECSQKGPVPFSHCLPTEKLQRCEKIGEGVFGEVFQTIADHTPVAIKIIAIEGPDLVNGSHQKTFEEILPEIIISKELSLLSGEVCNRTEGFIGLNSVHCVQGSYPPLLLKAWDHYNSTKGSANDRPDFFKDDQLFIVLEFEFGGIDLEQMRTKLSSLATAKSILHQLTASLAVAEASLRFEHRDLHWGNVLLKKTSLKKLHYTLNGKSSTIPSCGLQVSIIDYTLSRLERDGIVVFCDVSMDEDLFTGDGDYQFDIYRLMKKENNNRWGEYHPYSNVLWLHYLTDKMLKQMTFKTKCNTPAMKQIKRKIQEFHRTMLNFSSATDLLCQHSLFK

[6] = target: Protein kinase C gamma type (Homo sapiens) (UniProt P05129); assay: Binding affinity to PKCgamma assessed as change in thermal denaturation at 10 uM by thermal stability shift assay; how it was run: as §1
[7] = target: Serine/threonine-protein kinase PLK1 (Homo sapiens) (UniProt P53350); assay: Binding affinity to PLK1 assessed as change in thermal denaturation at 10 uM by thermal stability shift assay; how it was run: as §1
Serine/threonine-protein kinase PLK1 (Homo sapiens), sequence (P53350 whole entry): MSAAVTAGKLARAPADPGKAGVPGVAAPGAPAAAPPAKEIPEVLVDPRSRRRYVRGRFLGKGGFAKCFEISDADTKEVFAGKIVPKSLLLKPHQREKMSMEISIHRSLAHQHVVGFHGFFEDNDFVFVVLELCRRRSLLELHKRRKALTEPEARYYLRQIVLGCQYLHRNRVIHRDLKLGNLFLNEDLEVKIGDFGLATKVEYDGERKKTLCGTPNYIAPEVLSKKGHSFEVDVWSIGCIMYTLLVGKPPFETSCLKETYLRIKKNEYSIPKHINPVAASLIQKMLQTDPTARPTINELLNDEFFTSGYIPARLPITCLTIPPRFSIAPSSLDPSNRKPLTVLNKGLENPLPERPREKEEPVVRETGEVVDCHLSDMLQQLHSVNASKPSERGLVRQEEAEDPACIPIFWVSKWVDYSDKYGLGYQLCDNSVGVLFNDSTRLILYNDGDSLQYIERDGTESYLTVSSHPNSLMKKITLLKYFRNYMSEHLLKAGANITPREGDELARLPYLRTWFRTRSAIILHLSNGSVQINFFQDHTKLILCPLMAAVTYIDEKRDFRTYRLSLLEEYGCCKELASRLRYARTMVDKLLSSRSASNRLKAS

[8] = Binding affinity to RSK4beta assessed as change in thermal denaturation at 10 uM by thermal stability shift assay; how it was run: as §1
[9] = target: Dual specificity protein kinase CLK4 (Homo sapiens) (UniProt Q9HAZ1); assay: Binding affinity to CLK4 assessed as change in thermal denaturation at 10 uM by thermal stability shift assay; how it was run: as §1
Dual specificity protein kinase CLK4 (Homo sapiens), sequence (Q9HAZ1 whole entry, looked up): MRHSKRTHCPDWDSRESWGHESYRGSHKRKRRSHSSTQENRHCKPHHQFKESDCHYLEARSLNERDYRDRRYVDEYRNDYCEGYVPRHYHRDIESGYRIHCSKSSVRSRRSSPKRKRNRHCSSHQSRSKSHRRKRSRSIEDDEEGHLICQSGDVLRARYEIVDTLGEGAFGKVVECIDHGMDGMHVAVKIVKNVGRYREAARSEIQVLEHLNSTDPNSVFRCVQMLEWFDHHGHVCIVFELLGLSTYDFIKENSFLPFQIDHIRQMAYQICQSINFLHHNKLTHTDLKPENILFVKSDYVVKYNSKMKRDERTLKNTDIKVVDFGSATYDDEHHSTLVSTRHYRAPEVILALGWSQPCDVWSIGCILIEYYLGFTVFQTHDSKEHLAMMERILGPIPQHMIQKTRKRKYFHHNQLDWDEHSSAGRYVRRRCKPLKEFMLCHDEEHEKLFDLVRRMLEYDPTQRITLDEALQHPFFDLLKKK

[10] = target: Serine/threonine-protein kinase pim-2 (Homo sapiens, UniProt Q9P1W9); assay: Binding affinity to PIM2 assessed as change in thermal denaturation at 10 uM by thermal stability shift assay; how it was run: as §1
Serine/threonine-protein kinase pim-2, sequence (Q9P1W9 whole entry, looked up): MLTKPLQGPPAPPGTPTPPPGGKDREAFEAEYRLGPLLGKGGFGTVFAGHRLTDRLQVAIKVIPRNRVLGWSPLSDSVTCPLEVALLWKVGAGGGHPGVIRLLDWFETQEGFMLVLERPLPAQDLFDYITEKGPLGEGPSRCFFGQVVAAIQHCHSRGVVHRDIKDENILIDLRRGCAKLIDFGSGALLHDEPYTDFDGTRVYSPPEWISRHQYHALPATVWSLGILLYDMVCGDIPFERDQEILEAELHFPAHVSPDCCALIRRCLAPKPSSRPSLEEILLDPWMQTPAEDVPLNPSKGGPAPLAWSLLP

AP2-associated protein kinase 1 (Homo sapiens), sequence (Q2M2I8 whole entry, looked up): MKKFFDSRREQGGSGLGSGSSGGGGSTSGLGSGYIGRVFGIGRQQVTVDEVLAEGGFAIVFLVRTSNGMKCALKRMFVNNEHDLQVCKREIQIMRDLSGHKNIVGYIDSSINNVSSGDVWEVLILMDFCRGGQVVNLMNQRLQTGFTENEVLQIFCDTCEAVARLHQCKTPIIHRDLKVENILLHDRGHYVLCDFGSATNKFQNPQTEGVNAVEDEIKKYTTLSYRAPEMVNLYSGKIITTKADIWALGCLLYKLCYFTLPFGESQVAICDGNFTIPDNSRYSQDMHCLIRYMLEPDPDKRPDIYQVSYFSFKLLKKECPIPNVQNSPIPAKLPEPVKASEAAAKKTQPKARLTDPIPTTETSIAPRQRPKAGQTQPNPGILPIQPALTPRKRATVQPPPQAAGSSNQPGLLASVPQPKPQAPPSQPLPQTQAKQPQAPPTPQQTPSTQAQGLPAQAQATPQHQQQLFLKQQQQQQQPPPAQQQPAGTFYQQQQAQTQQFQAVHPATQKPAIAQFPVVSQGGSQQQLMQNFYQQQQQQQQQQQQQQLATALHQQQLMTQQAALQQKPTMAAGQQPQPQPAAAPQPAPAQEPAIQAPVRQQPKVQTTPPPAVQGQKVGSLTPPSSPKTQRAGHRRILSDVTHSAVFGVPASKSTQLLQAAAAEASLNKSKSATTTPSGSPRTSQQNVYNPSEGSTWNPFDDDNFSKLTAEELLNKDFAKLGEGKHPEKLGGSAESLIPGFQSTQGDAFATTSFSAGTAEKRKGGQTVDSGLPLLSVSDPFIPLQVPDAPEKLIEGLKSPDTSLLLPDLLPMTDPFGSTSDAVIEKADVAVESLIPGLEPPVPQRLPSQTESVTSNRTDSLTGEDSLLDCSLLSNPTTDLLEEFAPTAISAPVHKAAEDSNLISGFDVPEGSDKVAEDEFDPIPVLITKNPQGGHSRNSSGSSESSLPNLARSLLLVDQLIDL

| ΔTm [1] [°C] | ΔTm [2] [°C] | ΔTm [3] [°C] | ΔTm [4] [°C] | ΔTm [5] [°C] | ΔTm [6] [°C] | ΔTm [7] [°C] | ΔTm [8] [°C] | ΔTm [9] [°C] | ΔTm [10] [°C] | Structure (SMILES) |
| --- | --- | --- | --- | --- | --- | --- | --- | --- | --- | --- |
| 0.9 | 1.1 | 2.2 | 0.8 | 3.4 | 3.9 | 0.6 | 0.2 | 2.1 | 5.2 | CN1CCC2(CC1)NC(=O)c1c(c3ccc(Cl)c(Cl)c3n1C)C2C#N (racemic) |
| 1.7 | 5 | 0.6 | 1.2 | 0.4 | 0.8 | 0.9 | -0.1 | 2.8 | 2 | CCC1(CC)NC(=O)c2c(c3ccc(Cl)c(Cl)c3n2C)C1C#N (configuration not stated) |
| 0.6 | 2.9 | 1 | 0 | 1.7 | 0.4 | 3.2 | 0.1 | 1.4 | -0.2 | Cn1c2c(c3ccccc31)C(C#N)C(C)(C)NC2=O (configuration not stated) |
| 0.2 | 1.5 | 0.3 | 0.5 | 0.3 | 0 | 0.7 | 0.4 | 1.4 | 0.7 | CC(=O)NCC1c2c(n(C)c3c(Cl)c(Cl)ccc23)C(=O)NC1(C)C (racemic) |
| 2.2 | 8.1 | 2.2 | 2.8 | 0.9 | 1.7 | 4.9 | 2.3 | 4.3 | 3.6 | Cn1c2c(c3ccc(Cl)c(Cl)c31)C(C#N)C(C)(C)NC2=O (configuration not stated) |
| 3.9 | 10.4 | 1.2 | 1.6 | 3.2 | 1.2 | 3.1 | 1.4 | 0.9 | 1.6 | Cn1c2c(Cl)c(Cl)ccc2c2cn[nH]c(=O)c21 |
| 0.3 | – | 0.3 | -0.2 | 0.3 | 0.2 | 0.5 | -0.4 | 0 | -0.2 | Cn1c2c(c3ccc(Cl)c(Cl)c31)C(C#N)C1(CCN(C(=O)OC(C)(C)C)CC1)NC2=O (racemic) |
| 4.6 | 10.1 | 2.3 | 3.3 | 3.4 | 1.2 | 1.6 | 4 | 3.2 | 2.9 | Cn1c2c(Cl)c(Cl)ccc2c2cc[nH]c(=O)c21 |
| 1.1 | 6.8 | 1.1 | 2.5 | 0.3 | 0.7 | 4 | 0.1 | 4.9 | 2.3 | CC1(C)NC(=O)c2[nH]c3c(Cl)c(Cl)ccc3c2C1C#N (configuration not stated) |
| 2 | 7.9 | 0.4 | 4.3 | 2.7 | 0.2 | 1.4 | 1.2 | 2.1 | 3 | Cn1c2c(Cl)c(Cl)ccc2c2cc(N)[nH]c(=O)c21 |
| 0.2 | 0.3 | 2.1 | 0.9 | 2.6 | 4.5 | 0.4 | 0.2 | 1.8 | 3.9 | CCN1CCC2(CC1)NC(=O)c1c(c3ccc(Cl)c(Cl)c3n1C)C2C#N (racemic) |
| 2.6 | 2.6 | 0.7 | 1.3 | 1.1 | 1 | 0.8 | 0 | 2.8 | 2.2 | Cn1c2c(c3ccc(Cl)c(Cl)c31)C(C#N)C1(CCOCC1)NC2=O (configuration not stated) |
| 1.5 | 2.2 | 0.2 | 1.2 | 0.1 | 0.5 | 1.3 | 0.1 | 3.3 | 1.6 | Cn1c2c(c3ccc(Cl)c(Cl)c31)C(C#N)C1(CCCC1)NC2=O (configuration not stated) |
| 0.8 | 3 | 0.9 | 0.7 | 1.8 | 1.7 | -0.6 | 0.7 | 2.8 | 3.2 | Cn1c2c(c3ccc(Cl)c(Cl)c31)C(CN)C(C)(C)NC2=O (racemic) |
| 2.4 | – | 0.5 | 2.8 | 0 | 1.3 | 0.3 | -0.2 | 5.7 | 1.4 | N#CC1c2c([nH]c3c(Cl)c(Cl)ccc23)C(=O)NC12CCCCC2 (racemic) |

| Structure (SMILES) | ΔTm [1] [°C] | ΔTm [2] [°C] | ΔTm [3] [°C] | ΔTm [4] [°C] | ΔTm [5] [°C] | ΔTm [6] [°C] | ΔTm [7] [°C] | ΔTm [8] [°C] | ΔTm [9] [°C] | ΔTm [10] [°C] |
| --- | --- | --- | --- | --- | --- | --- | --- | --- | --- | --- |
| Cn1c2c(c3ccc(Cl)c(Cl)c31)C(C#N)C1(CCNCC1)NC2=O (racemic) | 1.5 | – | 5.9 | 1.4 | 5.6 | 6.1 | 1.4 | 0.8 | 4.6 | 6.5 |
